{
  "source": "paper PMC13647048",
  "about": "(Zoological Research, 2026)",
  "key": {"[1]": {"test_system": "CLP-induced septic BALB/c mice", "assay": "CLP-induced sepsis in mice", "format": "in vivo, mouse", "method_in_brief": "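Male BALB/c mice, eight weeks old, 18–25 g, acclimatized 3 days, then anesthetized with xylazine 8 mg/kg plus ketamine 100 mg/kg. CLP was done under aseptic conditions; sham mice had the same surgery without CLP. Within 1 h post-surgery mice got test compound 5 mg/kg, DXM 10 mg/kg or 0.9% saline i.p. Survival was followed 72 h and clinical scoring done at 24 h. A separate cohort gave blood and organs at 12 h for cytokines.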"}, "[2]": {"test_system": "E. coli ATCC 25922", "assay": "Time-kill assay", "format": "cell-based, Escherichia coli", "details": "meropenem 0.015 μmol/L; not completely eradicated within this time; n=3", "method_in_brief": "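E. coli ATCC 25922 was exposed to test compound at several concentrations and sampled over incubation time. Viable CFU were counted by the spread plate method. Normal saline served as negative control and meropenem as positive control.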"}, "[3]": {"test_system": "Escherichia coli ATCC 25922", "assay": "MIC, two-fold dilution, E. coli", "format": "cell-based", "details": "meropenem as positive control, E. coli ATCC 25922"}, "[4]": {"details": "serum and lung, HR-CATH2 5 mg/kg or DXM 10 mg/kg i.p., 12 h post-surgery"}},
  "data": [
    {"smiles": "C[C@@H]1C[C@H]2[C@@H]3CCC4=CC(=O)C=C[C@]4(C)[C@@]3(F)[C@@H](O)C[C@]2(C)[C@@]1(O)C(=O)CO", "note": "[DXM, dexamethasone]", "values": [
      {"measurement": "Clinical scores", "setting": "[1]; 24 h after CLP, DXM 10 mg/kg i.p.", "result": "reduced clinical scores"},
      {"measurement": "Survival", "setting": "[1]; 72 h after CLP, DXM 10 mg/kg i.p., n=10 per group", "result": "markedly improved survival"},
      {"measurement": "Histopathological tissue injury", "setting": "[1]; lung, kidney, liver, H&E, HR-CATH2 5 mg/kg or DXM 10 mg/kg i.p. at 1 h after CLP, 12 h post-surgery", "result": "significantly alleviated tissue injury"},
      {"measurement": "MPO activity", "setting": "[1]; lung, HR-CATH2 5 mg/kg or DXM 10 mg/kg i.p., 12 h post-surgery", "result": "significantly attenuated"},
      {"measurement": "IL-1β concentration", "setting": "[1]; [4]", "result": "significantly attenuated"},
      {"measurement": "IL-6 concentration", "setting": "[1]; [4]", "result": "significantly attenuated"},
      {"measurement": "MCP-1 concentration", "setting": "[1]; [4]", "result": "significantly attenuated"},
      {"measurement": "TNF-α concentration", "setting": "[1]; [4]", "result": "significantly attenuated"}
    ]},
    {"smiles": "C[C@@H](O)[C@H]1C(=O)N2C(C(=O)O)=C(S[C@@H]3CN[C@H](C(=O)N(C)C)C3)[C@H](C)[C@H]12", "note": "[meropenem]", "values": [
      {"measurement": "Time to complete eradication of E. coli", "setting": "[2]", "result": "> 180", "unit": "min"},
      {"measurement": "MIC (positive control)", "setting": "[3]", "result": 0.015, "unit": "mol/L"}
    ]}
  ]
}
